Compound activity from PubChem BioAssay.
N-glyco inh: blocks N-linked glycosylation in D54 reporter cells; D54 ERlucT glycosylation luciferase reporter, 24 h; percent of 100 nM tunicamycin response; reporter increase, % at 12.5 µM; actives 0.23% (n = 360,000); AID 588692;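 active = mean luciferase reporter signal, scaled so untreated is 0 and the glycosylation-blocking control 100, at or above a set limit in every replicate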;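 note: luciferase carries N-glycosylation sites so blocking glycosylation raises the light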
HIV Env fusion: HIV envelope-mediated fusion inhibition; HeLa-JRFL Env/CEM21 cell fusion, luciferase; inhibition, % at 12.3 µM; actives 1.1% (n = 360,000); AID 651610;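 active = mean replicate inhibition score of at least 50 and every replicate individually at or above 50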
PAX8 inh HTS: inhibitors of PAX8 transcriptional activity in RMG-I cells; AID 652154; RMG-I TPO-luciferase reporter, SteadyGlo, 24 h; actives 1.2% (n = 360,000); inhibition, % at 12.6 µM;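 active = mean replicate inhibition at least 60% with every replicate also reaching 60%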;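 note: luciferase light reporting Pax8 driven TPO promoter activity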
Arrestin-AP2 inh: blocks beta-arrestin peptide binding to AP2 adaptin. FITC-arrestin peptide / GST-AP2 beads, flow cytometry; AP2 beta2 appendage carries R879A mutation. inhibition, % at 10 µM. actives 0.31% (n = 340,000);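 active = inhibition above a set limit, near 3 SD of compounds lacking own fluorescence, cut at about 54% in these data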
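test system = AP2 appendage R879A on GSH beads | buffer or medium = PBS plus Tween 20 (0.05%) and BSA (0.1%) | incubation = 12 min plus 1 h, RT | detection = bead flow cytometry, FITC channel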
PfHsp90 yeast 2: reduces growth (ATP signal) of yeast expressing P. falciparum Hsp90; S. cerevisiae expressing PfHsp90, BacTiter-Glo ATP, 48 h; yeast lacking PDR1 and PDR3 efflux regulators; inhibition, % at 9.4 µM; actives 0.32% (n = 310,000);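 active = every replicate shows inhibition above about 80%, whatever the replicate mean, limit read from the data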
Rtt109 Vps75: inhibitors of Candida albicans Rtt109/Vps75 histone acetyltransferase | actives 0.16% (n = 330,000) | purified Rtt109/Vps75, ThioGlo CoA-SH fluorescence, 4 h | inhibition, % at 34.9 µM | Q5AAJ8;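 active = inhibition of at least 50% in every replicate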
Target sequence (Q5AAJ8 whole entry, looked up): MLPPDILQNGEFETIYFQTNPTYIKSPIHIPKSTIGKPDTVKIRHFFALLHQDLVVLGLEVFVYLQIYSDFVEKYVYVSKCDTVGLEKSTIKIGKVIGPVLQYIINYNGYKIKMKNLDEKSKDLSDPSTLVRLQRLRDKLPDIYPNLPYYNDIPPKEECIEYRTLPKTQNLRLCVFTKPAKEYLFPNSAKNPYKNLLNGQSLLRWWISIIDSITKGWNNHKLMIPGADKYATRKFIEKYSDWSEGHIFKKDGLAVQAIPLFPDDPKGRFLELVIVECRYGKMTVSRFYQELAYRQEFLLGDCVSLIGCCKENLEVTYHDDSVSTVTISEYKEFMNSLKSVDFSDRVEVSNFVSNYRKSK
Numbers stand for hits; [ ] = dose if it differs, or a comment. Shown are actives, neighbours in structure and some others; about 2.3% of the full set was active somewhere.

How did Cc1[nH]c2ccccc2c1/C=N\NC(=O)c1ccccc1Cl do in these assays?
N-glyco inh: inactive; HIV Env fusion: 70; PAX8 inh HTS: inactive

How did Cc1ccc(S(=O)(=O)N(C)c2ccc(C(=O)N(C)Cc3nc4ccccc4c(=O)[nH]3)cc2)cc1 do in these assays?
N-glyco inh: inactive; HIV Env fusion: 58; PAX8 inh HTS: inactive; Arrestin-AP2 inh: inactive; PfHsp90 yeast 2: inactive; Rtt109 Vps75: inactive

Results for CCC(=O)N(C)C[C@H]1Oc2cc(/C=C/c3ccccc3)ccc2S(=O)(=O)N([C@@H](C)CO)C[C@H]1C ?
HIV Env fusion: 59[16.7 µM]

What do the screens show for `COC(=O)C[C@H]1CC[C@@H]2[C@H](COc3ccc(NC(=O)c4ccc(F)c(F)c4)cc3C(=O)N2C)O1`?
HIV Env fusion: inactive; PAX8 inh HTS: inactive

How did CC1Cc2ccccc2N1S(=O)(=O)c1cccc(C(=O)Nc2cccnc2)c1 (centres undefined) do in these assays?
N-glyco inh: inactive; HIV Env fusion: inactive; PAX8 inh HTS: inactive; Arrestin-AP2 inh: inactive; PfHsp90 yeast 2: inactive; Rtt109 Vps75: inactive

What do the screens show for `C[C@@H]1CN([C@@H](C)CO)C(=O)c2cc(NS(=O)(=O)c3cccs3)ccc2O[C@@H](C)CCCCO[C@@H]1CN(C)C(=O)Nc1ccc(F)cc1`?
PAX8 inh HTS: inactive

How did C[C@@H]1CCCCO[C@H](CN(C)Cc2ccc(C(F)(F)F)cc2)[C@@H](C)CN([C@@H](C)CO)C(=O)c2cc(NS(=O)(=O)c3ccc(Cl)cc3)ccc2O1 do in these assays?
HIV Env fusion: inactive; PAX8 inh HTS: 112.8

Results for CO[C@H]1CN(C)C(=O)c2cc(NS(=O)(=O)c3cccc(F)c3)ccc2OC[C@H](C)NC[C@@H]1C ?
HIV Env fusion: inactive; PAX8 inh HTS: inactive

Results for O=C(CCl)Nc1cn(-c2ccccc2)nc1-c1ccc(F)cc1 ?
N-glyco inh: 52; HIV Env fusion: inactive; PAX8 inh HTS: inactive; Arrestin-AP2 inh: inactive; Rtt109 Vps75: inactive

What do the screens show for `CN(C)CC(=O)Nc1ccc2c(c1)[C@H]1C[C@H](CC(=O)NCc3ccncc3)O[C@H](CO)[C@H]1O2`?
HIV Env fusion: inactive; PAX8 inh HTS: inactive

What do the screens show for `O=C(Nc1ccc(Oc2ccc(NC(=O)Nc3ccc([N+](=O)[O-])cc3)cc2)cc1)Nc1ccc([N+](=O)[O-])cc1`?
N-glyco inh: inactive; HIV Env fusion: 59.7; PAX8 inh HTS: inactive; Arrestin-AP2 inh: inactive; PfHsp90 yeast 2: inactive; Rtt109 Vps75: inactive

What do the screens show for `COc1ccc(OC)c(NC(=O)C2(C)CCN2CCOc2ccccc2)c1` (centres undefined)?
N-glyco inh: inactive; HIV Env fusion: 66; PAX8 inh HTS: inactive

What do the screens show for `CC(C)CC#Cc1cnc2c(c1)C(=O)N([C@@H](C)CO)C[C@@H](C)[C@H](CN(C)C(=O)C1CCOCC1)O2`?
HIV Env fusion: inactive

How did C[C@H]1CN([C@@H](C)CO)C(=O)c2ccccc2-c2ccccc2CO[C@H]1CN(C)S(=O)(=O)c1cn(C)cn1 do in these assays?
HIV Env fusion: inactive; PAX8 inh HTS: inactive

How did C[C@H](CO)N1C[C@H](C)[C@@H](CN(C)C(=O)c2ccncc2)Oc2cc(-c3cccc(C#N)c3)ccc2S1(=O)=O do in these assays?
HIV Env fusion: inactive; PAX8 inh HTS: inactive

Results for Cc1csc(CNc2ncnc3ccc(-c4cccc(Cl)c4)cc23)c1 ?
N-glyco inh: inactive; HIV Env fusion: inactive; PAX8 inh HTS: inactive; Arrestin-AP2 inh: inactive; PfHsp90 yeast 2: 122; Rtt109 Vps75: inactive

Results for CN(C)C(=O)c1ccc(-c2ccc3c(c2)[C@H]2[C@H](CCN2C(=O)c2cnccn2)[C@@H](CO)N3)cc1 ?
PAX8 inh HTS: inactive

What do the screens show for `O=C1C(=C(c2ccccc2)N2CCOCC2)Cc2ccccc21`?
N-glyco inh: inactive; HIV Env fusion: inactive; PAX8 inh HTS: 113

Results for O=C(O)CCSc1nnc(-c2ccc3c(c2)OCO3)o1 ?
N-glyco inh: inactive; HIV Env fusion: 69; PAX8 inh HTS: inactive; Arrestin-AP2 inh: inactive; PfHsp90 yeast 2: inactive; Rtt109 Vps75: inactive

How did CO[C@@H]1CN(C)C(=O)c2cc(NS(C)(=O)=O)ccc2OC[C@H](C)N(S(C)(=O)=O)C[C@@H]1C do in these assays?
PAX8 inh HTS: inactive

How did COC(=O)[C@@H]1[C@@H](CO)[C@@H]2Cn3c(ccc(-c4cccc(F)c4)c3=O)[C@@H]2N1CC1CCCC1 do in these assays?
PAX8 inh HTS: 64
